Assay results taken from article PMC3902791 (Molecular imaging and biology : MIB : the official …, 2012).
“And” between values parts separate entries of the source, which are not always exact repeats. Equal values may be shown once. Read-outs that look alike come from different tables or passages of the source.

Set-up: species or system human
Outline: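 Organ time–activity curves came from whole-body scan VOI data. These were fitted mono-exponentially in five animals; in the sixth, with two scans, a linear fit to the log values was used. Time-integrated activity coefficients were scaled by the ratio of body-mass-normalised human to CT-derived macaque organ masses. Intestinal values were split in thirds across small intestine, ULI and LLI. Organ doses (mSv/MBq) were computed per animal with the OLINDA/EXM 1.1 adult male model.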

## O=C(O)C[18F] [^18F-FACE, ^18F-fluoroacetate]
All, Mean±SD
  Dose to adult human model, Total body: 0.011±0.002 mSv/MBq
  ED effective dose, adult human model: 0.0211 mSv/MBq and 0.021±0.004 mSv/MBq
  EDE effective dose equivalent, adult human model: 0.023±0.004 mSv/MBq
  Organ dose to adult human model, Adrenals: 0.013±0.002 mSv/MBq
  Organ dose to adult human model, Brain: 0.00762 mSv/MBq and 0.008±0.002 mSv/MBq
  Organ dose to adult human model, Breasts: 0.00774 mSv/MBq and 0.008±0.001 mSv/MBq
  Organ dose to adult human model, Gallbladder wall: 0.0288 mSv/MBq and 0.029±0.010 mSv/MBq
  Organ dose to adult human model, Heart wall: 0.025±0.010 mSv/MBq
  Organ dose to adult human model, Kidneys: 0.0342 mSv/MBq and 0.034±0.008 mSv/MBq
  Organ dose to adult human model, LLI wall (lower large intestine): 0.075±0.027 mSv/MBq
  Organ dose to adult human model, Liver: 0.0307 mSv/MBq and 0.031±0.021 mSv/MBq
  Organ dose to adult human model, Lungs: 0.010±0.002 mSv/MBq
  Organ dose to adult human model, Muscle: 0.010±0.002 mSv/MBq
  Organ dose to adult human model, Osteogenic cells: 0.014±0.003 mSv/MBq
  Organ dose to adult human model, Ovaries: 0.016±0.002 mSv/MBq
  Organ dose to adult human model, Pancreas: 0.013±0.002 mSv/MBq
  Organ dose to adult human model, Red marrow: 0.0102 mSv/MBq and 0.010±0.002 mSv/MBq
  Organ dose to adult human model, Skin: 0.007±0.001 mSv/MBq
  Organ dose to adult human model, Small intestine: 0.037±0.011 mSv/MBq
  Organ dose to adult human model, Spleen: 0.011±0.002 mSv/MBq
  Organ dose to adult human model, Stomach wall: 0.012±0.002 mSv/MBq
  Organ dose to adult human model, Testes: 0.009±0.001 mSv/MBq
  Organ dose to adult human model, Thymus: 0.010±0.002 mSv/MBq
  Organ dose to adult human model, Thyroid: 0.00888 mSv/MBq and 0.009±0.002 mSv/MBq
  Organ dose to adult human model, ULI wall (upper large intestine): 0.056±0.019 mSv/MBq
  Organ dose to adult human model, Urinary bladder wall: 0.021±0.010 mSv/MBq
  Organ dose to adult human model, Uterus: 0.014±0.003 mSv/MBq
Female, Mean±SD
  Dose to adult human model, Total body: 0.010±0.002 mSv/MBq
  ED effective dose, adult human model: 0.018±0.001 mSv/MBq
  EDE effective dose equivalent, adult human model: 0.020±0.001 mSv/MBq
  Organ dose to adult human model, Adrenals: 0.012±0.002 mSv/MBq
  Organ dose to adult human model, Brain: 0.007±0.002 mSv/MBq
  Organ dose to adult human model, Breasts: 0.007±0.002 mSv/MBq
  Organ dose to adult human model, Gallbladder wall: 0.031±0.013 mSv/MBq
  Organ dose to adult human model, Heart wall: 0.019±0.006 mSv/MBq
  Organ dose to adult human model, Kidneys: 0.031±0.010 mSv/MBq
  Organ dose to adult human model, LLI wall (lower large intestine): 0.058±0.005 mSv/MBq
  Organ dose to adult human model, Liver: 0.021 ±0.009 mSv/MBq
  Organ dose to adult human model, Lungs: 0.009±0.002 mSv/MBq
  Organ dose to adult human model, Muscle: 0.009±0.002 mSv/MBq
  Organ dose to adult human model, Osteogenic cells: 0.014±0.004 mSv/MBq
  Organ dose to adult human model, Ovaries: 0.016±0.002 mSv/MBq
  Organ dose to adult human model, Pancreas: 0.012±0.002 mSv/MBq
  Organ dose to adult human model, Red marrow: 0.009±0.002 mSv/MBq
  Organ dose to adult human model, Skin: 0.007±0.002 mSv/MBq
  Organ dose to adult human model, Small intestine: 0.030±0.002 mSv/MBq
  Organ dose to adult human model, Spleen: 0.010±0.003 mSv/MBq
  Organ dose to adult human model, Stomach wall: 0.011±0.002 mSv/MBq
  Organ dose to adult human model, Thymus: 0.009±0.002 mSv/MBq
  Organ dose to adult human model, Thyroid: 0.009±0.003 mSv/MBq
  Organ dose to adult human model, ULI wall (upper large intestine): 0.044±0.003 mSv/MBq
  Organ dose to adult human model, Urinary bladder wall: 0.017±0.004 mSv/MBq
  Organ dose to adult human model, Uterus: 0.014±0.003 mSv/MBq
Male, Mean±SD
  Dose to adult human model, Total body: 0.012±0.001 mSv/MBq
  ED effective dose, adult human model: 0.025±0.003 mSv/MBq
  EDE effective dose equivalent, adult human model: 0.027±0.003 mSv/MBq
  Organ dose to adult human model, Adrenals: 0.014±0.002 mSv/MBq
  Organ dose to adult human model, Brain: 0.008±0.001 mSv/MBq
  Organ dose to adult human model, Breasts: 0.008±0.001 mSv/MBq
  Organ dose to adult human model, Gallbladder wall: 0.027±0.008 mSv/MBq
  Organ dose to adult human model, Heart wall: 0.031±0.010 mSv/MBq
  Organ dose to adult human model, Kidneys: 0.037±0.008 mSv/MBq
  Organ dose to adult human model, LLI wall (lower large intestine): 0.091±0.031 mSv/MBq
  Organ dose to adult human model, Liver: 0.040±0.026 mSv/MBq
  Organ dose to adult human model, Lungs: 0.010±0.001 mSv/MBq
  Organ dose to adult human model, Muscle: 0.010±0.001 mSv/MBq
  Organ dose to adult human model, Osteogenic cells: 0.015±0.001 mSv/MBq
  Organ dose to adult human model, Pancreas: 0.015±0.001 mSv/MBq
  Organ dose to adult human model, Red marrow: 0.011±0.001 mSv/MBq
  Organ dose to adult human model, Skin: 0.008±0.001 mSv/MBq
  Organ dose to adult human model, Small intestine: 0.044±0.012 mSv/MBq
  Organ dose to adult human model, Spleen: 0.012±0.001 mSv/MBq
  Organ dose to adult human model, Stomach wall: 0.013±0.001 mSv/MBq
  Organ dose to adult human model, Testes: 0.009±0.001 mSv/MBq
  Organ dose to adult human model, Thymus: 0.010±0.001 mSv/MBq
  Organ dose to adult human model, Thyroid: 0.009±0.001 mSv/MBq
  Organ dose to adult human model, ULI wall (upper large intestine): 0.068±0.021 mSv/MBq
  Organ dose to adult human model, Urinary bladder wall: 0.025±0.015 mSv/MBq
Administration of 185–370 MBq
  estimated effective dose for an adult human: 3.90–7.81 mSv
Adult male model
  radiation absorbed dose, intestines: 0.0366–0.0745 mSv/MBq
From animal 1, male
  Dose to adult human model, Total body: 0.012 mSv/MBq
  ED effective dose, adult human model: 0.022 mSv/MBq
  EDE effective dose equivalent, adult human model: 0.024 mSv/MBq
  Organ dose to adult human model, Adrenals: 0.016 mSv/MBq
  Organ dose to adult human model, Brain: 0.007 mSv/MBq
  Organ dose to adult human model, Breasts: 0.008 mSv/MBq
  Organ dose to adult human model, Gallbladder wall: 0.031 mSv/MBq
  Organ dose to adult human model, Heart wall: 0.035 mSv/MBq
  Organ dose to adult human model, Kidneys: 0.046 mSv/MBq
  Organ dose to adult human model, LLI wall (lower large intestine): 0.058 mSv/MBq
  Organ dose to adult human model, Liver: 0.067 mSv/MBq
  Organ dose to adult human model, Lungs: 0.011 mSv/MBq
  Organ dose to adult human model, Muscle: 0.010 mSv/MBq
  Organ dose to adult human model, Osteogenic cells: 0.014 mSv/MBq
  Organ dose to adult human model, Pancreas: 0.016 mSv/MBq
  Organ dose to adult human model, Red marrow: 0.011 mSv/MBq
  Organ dose to adult human model, Skin: 0.007 mSv/MBq
  Organ dose to adult human model, Small intestine: 0.031 mSv/MBq
  Organ dose to adult human model, Spleen: 0.012 mSv/MBq
  Organ dose to adult human model, Stomach wall: 0.013 mSv/MBq
  Organ dose to adult human model, Testes: 0.009 mSv/MBq
  Organ dose to adult human model, Thymus: 0.010 mSv/MBq
  Organ dose to adult human model, Thyroid: 0.009 mSv/MBq
  Organ dose to adult human model, ULI wall (upper large intestine): 0.045 mSv/MBq
  Organ dose to adult human model, Urinary bladder wall: 0.042 mSv/MBq
From animal 2, male
  Dose to adult human model, Total body: 0.012 mSv/MBq
  ED effective dose, adult human model: 0.025 mSv/MBq
  EDE effective dose equivalent, adult human model: 0.027 mSv/MBq
  Organ dose to adult human model, Adrenals: 0.014 mSv/MBq
  Organ dose to adult human model, Brain: 0.007 mSv/MBq
  Organ dose to adult human model, Breasts: 0.008 mSv/MBq
  Organ dose to adult human model, Gallbladder wall: 0.033 mSv/MBq
  Organ dose to adult human model, Heart wall: 0.038 mSv/MBq
  Organ dose to adult human model, Kidneys: 0.032 mSv/MBq
  Organ dose to adult human model, LLI wall (lower large intestine): 0.096 mSv/MBq
  Organ dose to adult human model, Liver: 0.041 mSv/MBq
